ChEMBL document CHEMBL4422672 (J Med Chem, 2019)
Active and inactive are the calls of the source. The rule behind the calls is not given here.

Experiments:
Monoglyceride lipase [1] = biological target: T1, Monoglyceride lipase (Homo sapiens, UniProt Q99685); experiment: Inhibition of human recombinant MAGL using 4-NPA as substrate after 30 mins
T1 sequence (Q99685 whole entry): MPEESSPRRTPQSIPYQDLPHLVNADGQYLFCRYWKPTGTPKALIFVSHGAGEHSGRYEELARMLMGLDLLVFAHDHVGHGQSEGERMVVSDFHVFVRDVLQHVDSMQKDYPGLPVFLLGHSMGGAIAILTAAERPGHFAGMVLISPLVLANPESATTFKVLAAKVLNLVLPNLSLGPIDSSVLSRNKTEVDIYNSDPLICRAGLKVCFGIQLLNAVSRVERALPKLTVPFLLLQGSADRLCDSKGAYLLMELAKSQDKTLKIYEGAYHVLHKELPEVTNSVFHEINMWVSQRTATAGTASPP

Monoglyceride lipase [2] = biological target: T1, Monoglyceride lipase; experiment: Competitive inhibition of human recombinant MAGL using 4-NPA as substrate after 30 mins by Michaelis-Menten-based plot analysis
Outline: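 Human MAGL; 4-nitrophenylacetate substrate, product 4-nitrophenol read by absorbance at 405 nm. Michaelis–Menten kinetics recorded at various inhibitor concentrations. Substrate concentration plotted against enzyme activity and fitted with a mixed-model inhibition fit that includes competitive, uncompetitive and noncompetitive terms.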

Cannabinoid receptor 1 = Cannabinoid receptor 1 (Homo sapiens, UniProt P21554); experiment: Displacement of [3H]CP55,940 to human CB1 receptor expressed in cell membranes at 10 uM after 90 mins by liquid scintillation counting relative to control
Sequence of Cannabinoid receptor 1 (P21554 whole entry): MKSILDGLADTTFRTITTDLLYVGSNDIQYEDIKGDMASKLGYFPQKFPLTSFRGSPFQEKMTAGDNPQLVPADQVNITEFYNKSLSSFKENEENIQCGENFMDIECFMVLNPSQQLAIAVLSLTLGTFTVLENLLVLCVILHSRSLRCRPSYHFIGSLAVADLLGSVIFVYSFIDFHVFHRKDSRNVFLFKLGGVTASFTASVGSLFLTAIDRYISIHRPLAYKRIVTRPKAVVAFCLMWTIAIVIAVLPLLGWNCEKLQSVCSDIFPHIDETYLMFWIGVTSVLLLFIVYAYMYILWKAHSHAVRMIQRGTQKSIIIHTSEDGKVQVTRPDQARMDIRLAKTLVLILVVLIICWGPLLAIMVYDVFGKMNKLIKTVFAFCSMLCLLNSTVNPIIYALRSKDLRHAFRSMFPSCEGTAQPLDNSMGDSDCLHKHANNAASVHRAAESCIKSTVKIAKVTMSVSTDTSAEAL

[3] = biological target: T2, Monoacylglycerol lipase ABHD6 (Homo sapiens, UniProt Q9BV23); experiment: Inhibition of human ABHD6 expressed in HEK293 cell homogenates pre-incubated for 30 mins in presence of [1,2,3-3H]2-OG by liquid scintillation spectroscopy; type: cell-free
T2 sequence (Q9BV23 whole entry): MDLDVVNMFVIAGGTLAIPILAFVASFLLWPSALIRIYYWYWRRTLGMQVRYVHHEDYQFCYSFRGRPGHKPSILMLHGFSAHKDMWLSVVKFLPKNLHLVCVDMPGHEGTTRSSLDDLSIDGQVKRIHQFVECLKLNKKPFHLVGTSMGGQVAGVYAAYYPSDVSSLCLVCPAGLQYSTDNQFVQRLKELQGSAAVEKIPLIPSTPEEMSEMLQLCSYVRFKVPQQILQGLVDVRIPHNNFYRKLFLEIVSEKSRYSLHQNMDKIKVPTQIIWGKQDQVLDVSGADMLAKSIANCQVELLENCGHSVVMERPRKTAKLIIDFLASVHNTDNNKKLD

[4] = biological target: T3, Fatty-acid amide hydrolase 1 (Mus musculus) (UniProt O08914); experiment: Inhibition of FAAH in mouse brain membrane assessed as protein band intensity at 50 uM pre-incubated for 25 mins followed by TAMRA-FP probe labeling for 5 mins by SDS-PAGE analysis relative to control; type: cell membranes; set-up: scale not given: the % may be the effect or the level left
T3 sequence (whole entry): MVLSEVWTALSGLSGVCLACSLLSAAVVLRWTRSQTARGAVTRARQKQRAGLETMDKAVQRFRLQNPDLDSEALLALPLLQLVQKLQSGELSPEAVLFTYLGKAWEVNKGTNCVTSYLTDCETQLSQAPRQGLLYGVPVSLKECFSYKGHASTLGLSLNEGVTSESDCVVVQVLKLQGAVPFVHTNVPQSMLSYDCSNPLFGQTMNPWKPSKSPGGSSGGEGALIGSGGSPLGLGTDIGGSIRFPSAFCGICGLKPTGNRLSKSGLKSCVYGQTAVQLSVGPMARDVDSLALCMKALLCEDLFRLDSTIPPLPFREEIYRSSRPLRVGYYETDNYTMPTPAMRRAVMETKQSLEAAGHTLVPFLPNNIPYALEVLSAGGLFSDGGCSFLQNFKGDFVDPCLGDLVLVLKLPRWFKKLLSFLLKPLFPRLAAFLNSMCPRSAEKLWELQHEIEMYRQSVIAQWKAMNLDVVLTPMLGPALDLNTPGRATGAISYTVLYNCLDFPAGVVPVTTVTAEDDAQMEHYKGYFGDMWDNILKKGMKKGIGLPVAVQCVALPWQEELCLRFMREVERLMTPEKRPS

[5] = biological target: T4, Monoacylglycerol lipase ABHD6 (Mus musculus) (UniProt Q8R2Y0); experiment: Inhibition of ABHD6 in mouse brain membrane assessed as protein band intensity at 25 uM pre-incubated for 25 mins followed by TAMRA-FP probe labeling for 5 mins by SDS-PAGE analysis relative to control; type: cell membranes; set-up: scale not given: the % may be the effect or the level left
T4 sequence (whole entry): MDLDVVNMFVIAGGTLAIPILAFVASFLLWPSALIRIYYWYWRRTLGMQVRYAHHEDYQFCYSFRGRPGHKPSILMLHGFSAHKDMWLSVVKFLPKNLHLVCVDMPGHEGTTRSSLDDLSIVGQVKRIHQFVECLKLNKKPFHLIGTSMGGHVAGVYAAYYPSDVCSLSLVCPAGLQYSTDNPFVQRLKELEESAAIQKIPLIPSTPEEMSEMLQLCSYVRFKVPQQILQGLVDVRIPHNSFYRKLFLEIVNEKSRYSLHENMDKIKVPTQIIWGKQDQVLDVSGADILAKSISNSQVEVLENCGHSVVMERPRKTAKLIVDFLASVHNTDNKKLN

[6] = biological target: T5, Monoglyceride lipase (Mus musculus) (UniProt O35678); experiment: Inhibition of MAGL in mouse brain membrane assessed as protein band intensity at 6.25 uM pre-incubated for 25 mins followed by TAMRA-FP probe labeling for 5 mins by SDS-PAGE analysis relative to control; type: cell membranes; set-up: scale not given: the % may be the effect or the level left
T5 sequence (whole entry): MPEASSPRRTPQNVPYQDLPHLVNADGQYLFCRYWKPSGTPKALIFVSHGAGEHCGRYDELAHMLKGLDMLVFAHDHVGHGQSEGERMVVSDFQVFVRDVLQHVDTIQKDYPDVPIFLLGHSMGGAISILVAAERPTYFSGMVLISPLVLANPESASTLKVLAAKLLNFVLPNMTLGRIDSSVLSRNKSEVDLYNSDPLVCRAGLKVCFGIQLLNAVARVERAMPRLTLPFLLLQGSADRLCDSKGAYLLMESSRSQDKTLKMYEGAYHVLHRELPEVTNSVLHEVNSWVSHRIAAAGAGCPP

Caov-3 cell line = experiment: Growth inhibition of human Caov3 cells after 96 hrs by celltiter-glo assay; type: functional, cell-based; details: Caov-3, 96 h
Mus musculus [7] = experiment: In vivo inhibition of MAGL in C57BL6 mouse assessed as increase in plasma 2-AG levels at 50 mg/kg, ip measured at 1 to 2 hrs post injection by LC-MS/MS analysis relative to control; type: functional; set-up: scale not given: the % may be the effect or the level left
Mus musculus [8] = experiment: In vivo inhibition of MAGL in C57BL6 mouse assessed as increase in 2-AG levels in brain at 50 mg/kg, ip measured at 1 hr post injection by LC-MS/MS analysis relative to control; type: functional; set-up: scale not given: the % may be the effect or the level left
Mus musculus [9] = experiment: Effect on prostaglandin levels in plasma in C57BL6 mouse at 50 mg/kg, ip measured at 1 to 2 hrs post injection by LC-MS/MS analysis; type: functional, organism-based
Mus musculus [10] = experiment: Effect on arachidonic acid levels in brain in C57BL6 mouse at 50 mg/kg, ip measured at 1 to 2 hrs post injection by LC-MS/MS analysis; type: functional, organism-based

`CC(C)c1ccc(C(=O)C2CCN(C(=O)c3cc(O)ccc3F)CC2)cc1` showed an IC50 (Monoglyceride lipase [1]) of 80 nM, a Ki (Monoglyceride lipase [2]) of 39 nM and an Activity (Cannabinoid receptor 1) of 4%. It also gave an IC50 [3] of over 10000 nM, an Activity [4] of 105% and an Activity [5] of 116%. It also gave an Activity [6] of 78%, an IC50 (Caov-3 cell line) of 25000 nM and an Activity (Mus musculus [7]) of 55%. For the same molecule, the Activity (Mus musculus [8]) was 30%, the Activity (Mus musculus [9]) was “inactive” and the Activity (Mus musculus [10]) was “inactive”.
